This is an account of results in ChEMBL document CHEMBL1137338, “Effects of substitution on 9-(3-bromo-4-fluorophenyl)-5,9-dihydro-3H,4H-2,6-dioxa-4- azacyclopenta[b]naphthalene-1,8-dione, a dihydropyridine ATP-sensitive potassium channel opener” (J Med Chem, 2006).

What is called EC50 is the midpoint of the concentration-response curve.

Assay [1] concerns the target T1, Sulfonylurea receptor 2, Kir6.2 (Homo sapiens) (UniProt Q14654+O60706). Nature of the assay: Activity against pig bladder KATP channel opening assessed as ability to relax field-stimulated pig detrusor relative to P1075. In kind it is functional. The following applies: Sus scrofa; target entry is the homologue from another species.
In assay [2] the target is T1, Sulfonylurea receptor 2, Kir6.2 (Homo sapiens). As to the kind of experiment: Ability to open human urinary bladder Kir6.2 containing SUR2B in Ltk cells by FLIPR assay relative to P1075. In kind it is functional, cell-based. In short, it runs like this:
(§1)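 Ltk- cells stably transfected with the Kir6.2/SUR2B exon 17- splice variant. Membrane potential was followed with DiBAC dye in a 96-well cell-based kinetic fluorescence (FLIPR) assay. The highest concentration tested was 10 µM. Each compound's maximal fluorescence response was expressed as % of the response to the reference opener.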

For assay [3], the target named is T2, Sulfonylurea receptor 2, Kir6.2 (Homo sapiens, UniProt O60706+Q14654). Nature of the assay: Ability to open human urinary bladder Kir6.2 channel containing SUR2B in Ltk cells by FLIPR assay. It counts as functional, cell-based. Summed up:
as §1

For assay [4], the target named is T2, Sulfonylurea receptor 2, Kir6.2. Nature of the assay: Activity against pig bladder KATP channel opening assessed as ability to relax field-stimulated pig detrusor. In kind it is functional, Sus scrofa. To be noted: target entry is the homologue from another species.

T2 sequence (Q14654 whole entry): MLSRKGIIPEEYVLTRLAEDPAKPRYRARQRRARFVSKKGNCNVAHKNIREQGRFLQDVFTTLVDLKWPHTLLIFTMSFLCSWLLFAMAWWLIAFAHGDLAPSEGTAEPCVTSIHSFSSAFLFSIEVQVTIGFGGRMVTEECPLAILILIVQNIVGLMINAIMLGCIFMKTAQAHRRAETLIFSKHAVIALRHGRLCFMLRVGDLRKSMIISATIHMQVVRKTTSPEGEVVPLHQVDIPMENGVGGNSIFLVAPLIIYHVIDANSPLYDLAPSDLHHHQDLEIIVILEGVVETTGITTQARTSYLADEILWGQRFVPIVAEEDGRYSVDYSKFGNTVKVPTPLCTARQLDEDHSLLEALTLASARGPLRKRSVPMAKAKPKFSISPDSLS
T2 sequence (O60706 whole entry): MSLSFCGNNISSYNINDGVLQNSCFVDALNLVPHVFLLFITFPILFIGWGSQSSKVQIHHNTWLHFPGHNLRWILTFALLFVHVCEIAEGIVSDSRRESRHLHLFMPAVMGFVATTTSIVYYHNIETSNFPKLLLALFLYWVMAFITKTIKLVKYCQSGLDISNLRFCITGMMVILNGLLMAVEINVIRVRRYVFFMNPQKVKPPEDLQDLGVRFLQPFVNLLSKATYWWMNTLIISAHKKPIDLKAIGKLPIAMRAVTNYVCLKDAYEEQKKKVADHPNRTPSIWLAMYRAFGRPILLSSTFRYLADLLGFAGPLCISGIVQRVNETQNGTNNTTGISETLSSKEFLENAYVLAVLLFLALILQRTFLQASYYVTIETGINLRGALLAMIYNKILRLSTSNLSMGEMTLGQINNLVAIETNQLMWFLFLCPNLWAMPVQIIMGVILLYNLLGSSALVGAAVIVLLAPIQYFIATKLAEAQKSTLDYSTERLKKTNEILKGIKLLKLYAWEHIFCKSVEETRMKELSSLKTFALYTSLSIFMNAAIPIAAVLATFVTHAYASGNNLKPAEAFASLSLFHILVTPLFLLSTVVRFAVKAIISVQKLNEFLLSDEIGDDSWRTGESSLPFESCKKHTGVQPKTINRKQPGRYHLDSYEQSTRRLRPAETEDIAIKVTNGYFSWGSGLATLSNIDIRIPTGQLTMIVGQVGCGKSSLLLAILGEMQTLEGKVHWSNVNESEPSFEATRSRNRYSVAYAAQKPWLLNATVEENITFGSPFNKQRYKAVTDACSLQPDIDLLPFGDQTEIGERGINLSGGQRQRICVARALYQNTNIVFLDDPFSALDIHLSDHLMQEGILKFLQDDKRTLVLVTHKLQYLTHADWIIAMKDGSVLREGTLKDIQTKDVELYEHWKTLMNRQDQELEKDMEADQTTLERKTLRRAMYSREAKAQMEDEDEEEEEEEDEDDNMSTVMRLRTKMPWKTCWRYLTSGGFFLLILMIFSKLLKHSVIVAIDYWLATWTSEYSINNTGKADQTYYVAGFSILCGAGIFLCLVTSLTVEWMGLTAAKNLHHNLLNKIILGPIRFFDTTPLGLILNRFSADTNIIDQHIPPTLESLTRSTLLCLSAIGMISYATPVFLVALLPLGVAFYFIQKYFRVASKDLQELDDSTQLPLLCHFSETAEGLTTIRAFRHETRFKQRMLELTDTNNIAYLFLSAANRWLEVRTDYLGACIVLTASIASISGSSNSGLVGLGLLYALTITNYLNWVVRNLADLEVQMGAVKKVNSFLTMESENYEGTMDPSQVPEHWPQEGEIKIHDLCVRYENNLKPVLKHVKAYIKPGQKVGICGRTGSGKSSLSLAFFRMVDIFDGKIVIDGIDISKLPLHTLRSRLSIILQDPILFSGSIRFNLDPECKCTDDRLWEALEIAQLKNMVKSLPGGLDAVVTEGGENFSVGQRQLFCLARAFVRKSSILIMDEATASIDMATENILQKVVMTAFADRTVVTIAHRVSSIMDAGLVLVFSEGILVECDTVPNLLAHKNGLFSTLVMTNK

Regarding `CC[C@H]1OC(O)=C2C1=NC1=C(C(=O)CSC1)[C@H]2c1ccc(F)c(Br)c1` [listing 1 of 2 here], the Efficacy in assay [1] is 38%.

`CC1(C)OCC2=NC3=C(C(=O)COC3)C(c3ccc(F)c(Br)c3)C2=C1O` (stereo not given) displayed an Efficacy in assay [2] of 96%. In assay [3], this compound gave an EC50 of 17 nM.

On to `CC[C@@H]1OCC2=C(C1=O)[C@@H](c1ccc(F)c(Br)c1)C1=C(O)OCC1=N2` (stereo in doubt; 10a) [listing 1 of 2 here], for which the EC50 in assay [4] was 2690 nM; in assay [3] it was 776 nM.

`CC[C@H]1OC(O)=C2C1=NC1=C(C(=O)COC1)[C@H]2c1ccc(F)c(Br)c1` (stereo in doubt; 21a) [listing 1 of 2 here]: the EC50 in assay [4] was 2950 nM; in assay [3], 7240 nM.

The compound `CC[C@@H]1CC(O)=C2C1=NC1=C(C(=O)COC1)[C@H]2c1ccc(F)c(Br)c1` (relative stereo) returned an Efficacy in assay [2] of 88%. For the same compound, the EC50 in assay [3] is 1.17 nM.

In assay [2], `CC[C@@H]1OC(O)=C2C1=NC1=C(C(=O)CCC1)[C@H]2c1ccc(F)c(Br)c1` (relative stereo) returned an Efficacy of 87%. In assay [3], the EC50 is 56.2 nM.

On to `CC[C@@H]1OC(O)=C2C1=NC1=C(C(=O)CSC1)[C@H]2c1ccc(F)c(Br)c1` (relative stereo), for which the Efficacy in assay [2] was 74%. Further, a half-maximal effect in assay [3] (EC50) was put at 155 nM.

With `C[C@@H]1OC(=O)C2=C1NC1=C([C@H]2c2ccc(F)c(Br)c2)S(=O)(=O)CCC1` (relative stereo), in assay [2], the Efficacy came out at 102%. Further, a half-maximal effect in assay [3] (EC50) was put at 56.2 nM.

`C[C@H]1OC(=O)C2=C1NC1=C([C@H]2c2ccc(F)c(Br)c2)S(=O)(=O)CC1` (relative stereo): the Efficacy in assay [2] was found to be 86%. For the same compound, the EC50 in assay [3] is 407 nM.

As for `CC[C@H]1OC(O)=C2C1=NC1=C(C(=O)OCC1)[C@H]2c1ccc(F)c(Br)c1` (relative stereo), in assay [2], the Efficacy worked out at 54%. In assay [3], this compound gave an EC50 of 5010 nM.

Compound `C[C@H]1C2=C(C(=O)N1C)[C@H](c1ccc(F)c(Br)c1)C1=C(COCC1=O)N2` (relative stereo) gave an Efficacy in assay [2] of 102%. In assay [3], a half-maximal response (EC50) required 2.75 nM.

On to `CC[C@H]1OC(O)=C2C1=NC1=C(C(=O)CSC1)[C@H]2c1ccc(F)c(Br)c1` (relative stereo), for which the EC50 in assay [4] was 891 nM; in assay [3], 102 nM.

Turning to `CCC[C@H]1OC(O)=C2C1=NC1=C(C(=O)COC1)[C@H]2c1ccc(F)c(I)c1` (stereo in doubt; 41b), the values for the Efficacy in assay [1] and in assay [2] were 86% and 94%, respectively.

In the case of `C[C@@H]1OC(O)=C2C1=NC1=C(C(=O)COC1)[C@H]2c1ccc(F)c(Br)c1` (stereo in doubt; 17a) [listing 1 of 2 here], the EC50 is 35.5 nM in assay [4] and 0.912 nM in assay [3].

As to `CC[C@H]1OC(O)=C2C1=NC1=C(C(=O)CSC1)[C@H]2c1ccc(F)c(Br)c1` [listing 2 of 2 here], the EC50 in assay [4] was 955 nM.

`CC[C@H]1OC(O)=C2C1=NC1=C(C(=O)CCC1)[C@H]2c1ccc(F)c(Br)c1` (relative stereo): the Efficacy in assay [2] was 83%. In assay [3], the EC50 is 251 nM.

Take `CC[C@@H]1OC(O)=C2C1=NC1=C(C(=O)OC1)[C@H]2c1ccc(F)c(Br)c1` (relative stereo): the Efficacy in assay [2] was 94%. The compound also gave an EC50 in assay [3] of 6.03 nM.

`CCCC[C@@H]1OC(O)=C2C1=NC1=C(C(=O)COC1)[C@H]2c1ccc(F)c(Br)c1` (relative stereo) showed an Efficacy in assay [2] of 67%. The same compound showed an EC50 in assay [3] of 29.5 nM.

On to `CC[C@@H]1OC(O)=C2C1=NC1=C(C(=O)OCC1)[C@H]2c1ccc(F)c(Br)c1`, for which the Efficacy in assay [2] was 71%. Further, a half-maximal effect in assay [3] (EC50) was put at 324 nM.

In assay [2], `CC1(C)OCC2=C(C1=O)C(c1ccc(F)c(Br)c1)C1=C(O)C(C)(C)OCC1=N2` (stereo not given) had an Efficacy of 61%. Further, the response in assay [3] was half-maximal at 3890 nM (EC50).

As to `CC[C@H]1OC(O)=C2C1=NC1=C(C(=O)COC1)[C@H]2c1ccc(F)c(Br)c1` (racemic), the EC50 in assay [4] was 490 nM; in assay [3] it was 95.5 nM.

For `C[C@@H]1OC(O)=C2C1=NC1=C(C(=O)COC1)[C@H]2c1ccc(F)c(Br)c1` (stereo in doubt; 17a) [listing 2 of 2 here], the Efficacy was found to be 97% in assay [1] and 105% in assay [2].

For `CC[C@@H]1OC(O)=C2C1=NC1=C(C(=O)COC1(C)C)[C@H]2c1ccc(F)c(Br)c1` (relative stereo), the Efficacy in assay [2] is 59%. This compound gave an EC50 in assay [3] of 1740 nM.

As for `CC[C@@H]1OCC2=C(C1=O)[C@@H](c1ccc(F)c(Br)c1)C1=C(O)OCC1=N2` (stereo in doubt; 10b), the Efficacy in assay [1] amounted to 95%; in assay [2], 46%.

In assay [2], `CCC1(CC)OCC2=NC3=C(C(=O)COC3)C(c3ccc(F)c(Br)c3)C2=C1O` (stereo not given) yielded an Efficacy of 42%. In assay [3], a half-maximal response (EC50) required 13800 nM.

On to `COC[C@@H]1OC(O)=C2C1=NC1=C(C(=O)COC1)[C@H]2c1ccc(F)c(Br)c1` (relative stereo), for which the Efficacy in assay [2] came to 100%. In assay [3], this compound had an EC50 of 9.77 nM.

Turning to `C[C@@H]1C2=C(C(=O)N1C)[C@H](c1ccc(F)c(Br)c1)C1=C(O)COCC1=N2` (relative stereo), the Efficacy in assay [2] came out at 92%. This compound gave an EC50 in assay [3] of 316 nM.

Compound `C[C@@H]1OC(=O)C2=C1NC1=C([C@H]2c2ccc(F)c(Br)c2)S(=O)(=O)CC1` (relative stereo) registered an Efficacy in assay [2] of 93%. The compound also gave an EC50 in assay [3] of 135 nM.

Consider `CC(C)C[C@H]1OC(O)=C2C1=NC1=C(C(=O)COC1)[C@H]2c1ccc(F)c(Br)c1` (stereo in doubt; 31b), for which the Efficacy in assay [1] came to 35%; in assay [2] it was 59%.

As to `CC[C@@H]1OCC2=C(C1=O)[C@@H](c1ccc(F)c(Br)c1)C1=C(O)OCC1=N2` (stereo in doubt; 10a) [listing 2 of 2 here], the Efficacy in assay [1] came to 86%; in assay [2], 83%.

Turning to `O=C1CCCC2=C1[C@H](c1ccc(F)c(Br)c1)C1=C(CCS1(=O)=O)N2`, the Efficacy in assay [2] was 90%. The compound further had an EC50 in assay [3] of 158 nM.

Compound `C[C@@H]1OCC(=O)C2=C1N=C1COC(O)=C1[C@@H]2c1ccc(F)c(Br)c1` (relative stereo) came in with an Efficacy in assay [2] of 73%. In addition, the EC50 in assay [3] was 102 nM.

`C[C@H]1OC(=O)C2=C1NC1=C([C@H]2c2ccc(F)c(Br)c2)S(=O)(=O)CCC1` (relative stereo) displayed an Efficacy in assay [2] of 99%. Moreover, a half-maximal effect in assay [3] (EC50) was put at 224 nM.

In turn, `CC[C@H]1OCC(=O)C2=C1N=C1COC(O)=C1[C@@H]2c1ccc(F)c(Br)c1` (relative stereo) gave an Efficacy in assay [2] of 90%. For the same compound, the response in assay [3] was half-maximal at 18.2 nM (EC50).

For the compound `CC[C@H]1OC(O)=C2C1=NC1=C(C(=O)COC1)[C@H]2c1ccc(F)c(Br)c1` (stereo in doubt; 21a) [listing 2 of 2 here], the Efficacy in assay [1] worked out at 94%; in assay [2], 54%.

In assay [2], `CC[C@@H]1OCC(=O)C2=C1N=C1COC(O)=C1[C@@H]2c1ccc(F)c(Br)c1` (relative stereo) registered an Efficacy of 74%. This compound gave an EC50 in assay [3] of 933 nM.

The compound `CC[C@H]1OCC2=C(C1=O)[C@@H](c1ccc(F)c(Br)c1)C1=C(O)OCC1=N2` (racemic) yielded an Efficacy in assay [2] of 97%. In assay [3], this compound showed an EC50 of 1020 nM.

Consider `CC1(C)OCC(=O)C2=C1N=C1COC(O)=C1C2c1ccc(F)c(Br)c1` (stereo not given), for which the Efficacy in assay [2] was found to be 73%. This compound also gave an EC50 in assay [3] of 120 nM.

For `CC[C@H]1OCC(O)=C2C1=NC1=C(C(=O)COC1)[C@H]2c1ccc(Cl)c(Cl)c1` (stereo in doubt; 74a), in assay [2], the Efficacy came to 118%.

Consider `CC[C@H]1OCC(O)=C2C1=NC1=C(C(=O)COC1)[C@H]2c1ccc(Cl)c(Br)c1` (racemic), for which the Efficacy in assay [2] worked out at 70%.

Turning to `CC[C@H]1OCC(O)=C2C1=NC1=C(C(=O)COC1)[C@H]2c1ccc(Br)c(Br)c1` (stereo in doubt; 77b), the Efficacy in assay [2] was 104%.

Regarding `CC[C@@H]1OC(O)=C2C1=NC1=C(C(=O)C(C)(C)OC1)[C@H]2c1ccc(F)c(Br)c1` (relative stereo), in assay [2], the Efficacy was found to be 105%. For the same compound, the EC50 in assay [3] is 14.5 nM.

`CC[C@H]1OC(O)=C2C1=NC1=C(C(=O)OC1)[C@H]2c1ccc(F)c(Br)c1` (relative stereo) gave an Efficacy in assay [2] of 74%. For the same compound, a half-maximal effect in assay [3] (EC50) was put at 72.4 nM.

Consider `C[C@H]1OCC(=O)C2=C1N=C1COC(O)=C1[C@@H]2c1ccc(F)c(Br)c1` (relative stereo), for which the Efficacy in assay [2] is 96%. Besides, the EC50 in assay [3] was 1.82 nM.

The compound `C[C@H]1OC(O)=C2C1=NC1=C(C(=O)COC1)[C@H]2c1ccc(F)c(Br)c1` (stereo in doubt; 18a) came in with an Efficacy in assay [2] of 86%.

Take `CC[C@@H]1OCC(O)=C2C1=NC1=C(C(=O)COC1)[C@H]2c1ccc(F)c(Br)c1` (stereo in doubt; 70a): the Efficacy in assay [2] was found to be 87%.

The compound `COC[C@H]1OC(O)=C2C1=NC1=C(C(=O)COC1)[C@H]2c1ccc(F)c(Br)c1` (stereo in doubt; 25b) showed an Efficacy in assay [2] of 104%.

Take `CC1(C)OCC2=C(C1=O)C(c1ccc(F)c(Br)c1)C1=C(O)OCC1=N2` (stereo in doubt; 9b): the Efficacy in assay [2] is 77%.

In assay [2], `C[C@H]1OC(O)=C2C1=NC1=C(C(=O)COC1)[C@H]2c1ccc(F)c(Br)c1` (stereo in doubt; 18b) displayed an Efficacy of 85%.

As to `CCC[C@H]1OC(O)=C2C1=NC1=C(C(=O)COC1)[C@H]2c1ccc(Cl)c(Br)c1` (stereo in doubt; 43b), the Efficacy in assay [2] was determined as 99%.

In the case of `CC1(C)OC(O)=C2C1=NC1=C(C(=O)COC1)C2c1ccc(F)c(Br)c1` (stereo not given), in assay [2], the Efficacy is 77%. In assay [3], this compound had an EC50 of 26.9 nM.

`C[C@@H]1OC(O)=C2C1=NC1=C(C(=O)COC1)[C@H]2c1ccc(F)c(Br)c1` (stereo in doubt; 17b) yielded an Efficacy in assay [2] of 89%.

For the compound `CCC[C@@H]1OC(O)=C2C1=NC1=C(C(=O)COC1)[C@H]2c1ccc(F)c(Br)c1` (stereo in doubt; 22a), the Efficacy in assay [2] was determined as 82%.

Compound `CC[C@H]1OCC(O)=C2C1=NC1=C(C(=O)COC1)[C@H]2c1ccc(C)c(Br)c1` (stereo in doubt; 78b) had an Efficacy in assay [2] of 56%.

As to `COC[C@H]1OC(O)=C2C1=NC1=C(C(=O)COC1)[C@H]2c1ccc(F)c(Br)c1` (racemic), in assay [2], the Efficacy amounted to 103%.
